Where two headings read alike, the source gives them in different places.

Broadly, the half-life is how long it takes for the measured level to halve. Read a high half-life as slow loss.

Data set [1] is described as follows: Study 2: metabolite radioprofiling in plasma, urine and feces. Type of data set: in vivo, human. The essentials: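 Single oral 25 mg [14C]-labelled solution to healthy males. Plasma (to 168 h), urine and daily feces profiled by HPLC radiochromatography with fractionation and solid scintillation counting. Identification by LC/MS with accurate mass, positive and negative ion CID MS/MS; tentative unless matched to an authentic standard. Peaks < 20 cpm height below quantitation limit.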

Data set [2] deals with glycine transporter-1 (GlyT1). The conditions noted are these: rat; dose-dependent; cited from earlier work.
For data set [3] the following is noted: multiple oral doses of itraconazole; cited from earlier work.
For data set [4] the following is noted: anticipated therapeutic dose range of 5–25 mg; cited from earlier work.
For data set [5] the following is noted: cited from earlier work.
The format of data set [6] is in vivo. The conditions noted are these: human, plasma, po, 25 mg, t½, oral 25 mg solution, gMean (gCV%). The essentials: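 Healthy males, overnight fast (≥ 10 h), sitting; single oral 25 mg dose of [14C]-labelled/unlabelled mixture as 12.5 mL solution (2 mg/mL) with 240 mL water, planned 3.7 MBq; no food ≥ 4 h. Venous blood 5–8 mL per time point; plasma frozen ~−20 °C within 60 min. Cmax, AUC0–tz, AUC0–∞, tmax, t1/2 for parent, three metabolites and total radioactivity.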

Data set [7] deals with glycine transporter-1 (GlyT1). The following applies: human; dose-dependent; cited from earlier work.
The conditions of data set [8]: cited from earlier work. This is another data set of the same source.
Data set [9] in a line: Study 1: safety and tolerability. It counts as in vivo, human. The essentials: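 Healthy males given a single oral 25 mg tablet followed 4 h later by a 15-min IV [14C]-microtracer infusion. Medical surveillance for 24 h post-dose. AEs recorded continuously from screening to end-of-trial visit (Days 12–15). Assessment by physical examination, safety laboratory parameters, 12-lead ECG and vital signs (pulse rate, blood pressure).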

The format of data set [10] is in vivo, human. The conditions noted are these: gMean dose-normalized maximum plasma concentration. The essentials:
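Healthy males, overnight fast (≥ 10 h); single oral 25 mg film-coated tablet with water, fasted ≥ 4.5 h; at 4 h, 15-min IV infusion of 30 µg (3 µg [14C]-labelled, 0.011 MBq, plus 27 µg unlabelled). Plasma sampled −2 to 168 h (unlabelled) or 3–168 h (labelled), stored ~−20 °C. Unlabelled drug by validated LC/MS, labelled by AMS. Dose-normalized gMean ratio via mixed-effects ANOVA, two-sided 90% CI.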

Data set [11] is described as follows: Study 2: safety and tolerability. Type of data set: in vivo, human. The essentials: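 Healthy males, sitting, given a single oral 25 mg dose of [14C]-labelled plus unlabelled drug as a solution after an overnight fast. Safety from physical examination (AEs), safety laboratory parameters, 12-lead ECG and vital signs (pulse rate, blood pressure). Investigators graded severity and drug relatedness.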

With `C[C@@H](Oc1ccc(S(C)(=O)=O)cc1C(=O)N1C[C@@H]2C[C@]2(c2cc(C(F)(F)F)on2)C1)C(F)(F)F` [BI 425809], in data set [1] (Average, feces radioprofiling), the “% of Dose Administrated; % of the radioactive dose” value was under 1%. Moreover, the “Plasma (%AUC0-168h), % [14C]; % of total plasma radioactivity” value in [1] (Average, plasma radioprofiling) is 41.0%. Besides, the “% of total radioactivity in feces” value in data set [1] (feces radioprofiling) is reported as under 1%. Besides, the “levels of glycine in cerebral spinal fluid (CSF)” value in [2] was “increased”. The “gMean ratio of Cmax with co-administration of itraconazole” value in [3] was 116.1%. Moreover, the tolerability result in data set [4] was “generally well tolerated”. In addition, in data set [5] (25 mg tablet vs 25 mg solution), the “adjusted gMean ratio for AUC0–tz, tablet fasted vs. oral solution fasted” value is reported as 80.5% and the “adjusted gMean ratio for Cmax, tablet fasted vs. oral solution fasted” value is reported as 50.0%. In data set [5] (25 mg tablet), the “adjusted gMean ratio AUC0–tz, high-fat/high-calorie meal versus 10-h fasted” value was 125.9% and the “adjusted gMean ratio Cmax, high-fat/high-calorie meal versus 10-h fasted” value is recorded as 142.1%. In data set [6], the half-life was about 50 h. Also, in data set [7], the “levels of glycine in cerebral spinal fluid (CSF)” value is on record as “increased”. In data set [8], the “Biopharmaceutics Classification System class” value is given as “Class II” and the permeability result is on record as “high”. For the same compound, the “participants reporting at least one treatment-emergent AE” value in data set [9] (of six participants) was 50.0%. For the same compound, in [9] (study 1), the “intensity of treatment-emergent AEs” value is given as “mild intensity” and the “serious AEs, AEs leading to discontinuation, AEs of special interest” value is reported as “no serious AEs reported”. The tolerability entry in data set [9] (study 1, oral 25 mg) was “generally well tolerated”. For the same compound, the “Cmax,norm lower after oral administration versus IV dose” value in data set [10] is reported as “approximately 80%”. In [11] (6 subjects), the “Total with on-treatment adverse events, %” value is 83.3%. In data set [11] (study 2), the “AEs considered severe or drug related by the investigators” value is on record as “none” and the “SAEs, AEs leading to discontinuation, AEs of special interest” value was “No SAEs”. Besides, the tolerability entry in data set [11] (study 2, single 25 mg dose) is listed as “generally well tolerated”.

The record behind these values is article PMC8901509 (Clinical Drug Investigation, 2021).
